Data: ChEMBL document CHEMBL1126276, “Synthesis and antimalarial properties of 1-imino derivatives of 7-chloro-3-substituted-3,4-dihydro-1,9(2H,10H)-acridinediones and related structures” (J Med Chem, 1992)

How the values were obtained:
Type in all cases: functional
Plasmodium berghei [1] = test: Antimalarial activity in Plasmodium berghei infected mice (Mus musculus) after subcutaneous 640 mg/kg dose
Outline: (§1)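 Normal drug-sensitive P. berghei strain in mice. Compound dissolved or suspended in sesame or peanut oil, given parenterally as a single subcutaneous dose 72 h postinfection.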

Plasmodium berghei [2] = test: (§2) Antimalarial activity in Plasmodium berghei infected mice (Mus musculus) after 80 mg/kg subcutaneous dose
Outline: (§3)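 […] in mice infected with a normal drug-sensitive P. berghei strain. Compound dissolved or suspended in sesame or peanut oil, given as a single subcutaneous dose 72 h postinfection.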

Plasmodium berghei [3] = test: Antimalarial activity in Plasmodium berghei infected mice (Mus musculus) after 320 mg/kg subcutaneous dose; outline: as §3
Plasmodium berghei [4] = test: Antimalarial activity in Plasmodium berghei infected mice (Mus musculus) after 160 mg/kg subcutaneous dose; outline: as §3
Plasmodium berghei [5] = test: (§4) Antimalarial activity in Plasmodium berghei infected mice (Mus musculus) after 40 mg/kg subcutaneous dose; outline: as §3
Plasmodium berghei [6] = test: Antimalarial activity Plasmodium berghei infected mice (Mus musculus) after 640 mg/kg subcutaneous dose; outline: as §3
Plasmodium berghei [7] = test: Antimalarial activity in Plasmodium berghei infected mice (Mus musculus) after 20 mg/kg subcutaneous dose; outline: as §3
Plasmodium berghei [8] = test: Antimalarial activity in Plasmodium berghei infected mice (Mus musculus) after subcutaneous 320 mg/kg dose; outline: as §1
Plasmodium berghei [9] = test: as §4; outline: as §1; remark: listed apart in the source
Plasmodium berghei [10] = test: Antimalarial activity in Plasmodium berghei infected mice (Mus musculus) after subcutaneous 160 mg/kg dose; outline: as §1
Plasmodium berghei [11] = test: as §2; outline: as §1; remark: listed apart in the source

Compound	No. of cured mice (Plasmodium berghei [1])	Delta mean survival time (Plasmodium berghei [2])	Delta mean survival time (Plasmodium berghei [3])	Delta mean survival time (Plasmodium berghei [4])	Delta mean survival time (Plasmodium berghei [5])	Delta mean survival time (Plasmodium berghei [6])	Delta mean survival time (Plasmodium berghei [7])	No. of cured mice (Plasmodium berghei [8])	No. of cured mice (Plasmodium berghei [9])	No. of cured mice (Plasmodium berghei [10])	No. of cured mice (Plasmodium berghei [11])	Delta mean survival time (Plasmodium berghei [7]; 20 mg/kg)	Delta mean survival time (Plasmodium berghei [2]; 80 mg/kg)	No. of cured mice (Plasmodium berghei [9]; 40 mg/kg)	Delta mean survival time (Plasmodium berghei [5]; 40 mg/kg)
CN(C)CCC/N=C1\CC(c2ccccc2)Cc2c1c(=O)c1cc(Cl)ccc1n2O (stereo not given)	5	1.2	8.8	4.2	0.6	–	–	–	–	–	–	–	–	–	–
O=C1CC(c2cccc(C(F)(F)F)c2)Cc2nc3ccc(Cl)cc3c(O)c21 (stereo not given)	–	0.3	3.3	2.3	–	5.3	–	–	–	–	–	–	–	–	–
C=CCNCC/N=C1\CC(c2cccc(C(F)(F)F)c2)Cc2c1c(=O)c1cc(Cl)ccc1n2O (stereo not given)	5	9.4	–	–	5.9	–	3	5	2	5	1	–	–	–	–
CCN(CC)CCCCCCC/N=C1\CC(c2ccc(C(F)(F)F)cc2)Cc2nc3ccc(Cl)cc3c(O)c21 (stereo not given)	3	–	–	23.1	9.6	0.1	–	–	4	3	–	–	–	–	–
CN(C)CCC/N=C1\CC(c2ccc(Cl)c(C(F)(F)F)c2)Cc2nc3ccc(Cl)cc3c(O)c21 (stereo not given)	5	–	–	–	8.7	–	7.5	5	4	5	5	–	–	–	–
CCN1CCCC(/N=C2\CC(c3ccc(Cl)c(Cl)c3)Cc3c2c(=O)c2cc(Cl)ccc2n3O)C1 (stereo not given)	5	7.2	8.8	8.3	–	–	–	4	–	2	–	–	–	–	–
C=CCn1c2c(c(=O)c3cc(Cl)ccc31)C(=O)CC(c1ccc(C(F)(F)F)cc1)C2 (stereo not given)	4	–	–	12.6	8.5	15	–	–	1	–	–	–	–	–	–
CCCC/N=C1\CC(c2ccc(C(F)(F)F)cc2)Cc2c1c(=O)c1cc(Cl)ccc1n2O (stereo not given)	5	10.2	–	–	8.5	–	5.3	5	1	5	3	–	–	–	–
CN(C)CCC/N=C1\CC(c2ccc(Cl)c(Cl)c2)Cc2c1c(=O)c1cc(Cl)ccc1n2O (stereo not given)	5	17.2	–	–	12.7	–	7.1	5	3	5	3	–	–	–	–
COc1ccc2nc3c(c(O)c2c1)C(=O)CC(c1ccc(C(F)(F)F)cc1)C3 (stereo not given)	–	0.1	2.3	2.9	-0.3	4.4	–	–	–	–	–	–	–	–	–
CN(C)CCC/N=C1\CC(c2cccc3ccccc23)Cc2c1c(=O)c1cc(Cl)ccc1n2O (stereo not given)	5	7.1	4.7	9.3	2.6	–	–	4	–	1	–	–	–	–	–
O=c1c2c(n(O)c3ccc(Cl)cc13)CC(c1cccc(C(F)(F)F)c1)C/C2=N\Cc1ccc(Cl)c(Cl)c1 (stereo not given)	5	4.4	11.5	8.4	–	–	–	2	–	–	–	–	–	–	–
N=C1CC(c2cccc(C(F)(F)F)c2)Cc2c1c(=O)c1cc(Cl)ccc1n2O (stereo not given)	–	3.4	7.6	3.8	1.4	8.2	–	–	–	–	–	–	–	–	–
CCN(CC)CCO/N=C1\CC(c2ccc(Cl)c(Cl)c2)Cc2c1c(=O)c1cc(Cl)ccc1n2O (stereo not given)	–	0.9	3.7	2.1	–	8.7	–	–	–	–	–	–	–	–	–
CC(C)C1CC(=O)c2c(n(O)c3ccc(Cl)cc3c2=O)C1 (stereo not given)	5	1.7	8.3	3.5	0.3	–	0.1	–	–	–	–	–	–	–	–
COc1cc(C2CC(=O)c3c(n(O)c4ccc(Cl)cc4c3=O)C2)cc(OC)c1OC (stereo not given)	–	1.3	2.7	1.8	–	7	–	–	–	–	–	–	–	–	–
CCN(CC)C1CCC(/N=C2\CC(c3ccc(Cl)c(Cl)c3)Cc3c2c(=O)c2cc(Cl)ccc2n3O)CC1 (stereo not given)	5	7.2	12.1	–	5.6	–	–	3	–	5	–	–	–	–	–

Compound	No. of cured mice (Plasmodium berghei [1])	Delta mean survival time (Plasmodium berghei [2])	Delta mean survival time (Plasmodium berghei [3])	Delta mean survival time (Plasmodium berghei [4])	Delta mean survival time (Plasmodium berghei [5])	Delta mean survival time (Plasmodium berghei [6])	Delta mean survival time (Plasmodium berghei [7])	No. of cured mice (Plasmodium berghei [8])	No. of cured mice (Plasmodium berghei [9])	No. of cured mice (Plasmodium berghei [10])	No. of cured mice (Plasmodium berghei [11])	Delta mean survival time (Plasmodium berghei [7]; 20 mg/kg)	Delta mean survival time (Plasmodium berghei [2]; 80 mg/kg)	No. of cured mice (Plasmodium berghei [9]; 40 mg/kg)	Delta mean survival time (Plasmodium berghei [5]; 40 mg/kg)
CN(C)CCC/N=C1\CC(c2ccc(Cl)c(Cl)c2)Cc2nc3ccc(Cl)cc3c(O)c21 (stereo not given)	5	11.8	–	–	9.8	–	9.2	5	3	5	4	–	–	–	–
CN(C)CCC/N=C1\CC(c2ccc(C(F)(F)F)cc2)Cc2nc3ccc(Br)cc3c(O)c21 (stereo not given)	2	–	–	–	9.3	25.7	6	5	1	5	5	–	–	–	–
O=C1CC(c2ccc(F)cc2)Cc2c1c(=O)c1cc(Cl)ccc1n2O (stereo not given)	5	9.8	–	8.8	19.4	–	5	5	2	4	4	–	–	–	–
CCN(CC)CC/N=C1\CC(c2cc(OC)c(OC)c(OC)c2)Cc2c1c(=O)c1cc(Cl)ccc1n2O (stereo not given)	–	–	5	1.2	0.8	6	–	–	–	–	–	–	–	–	–
O=C1CC(c2cccc(C(F)(F)F)c2)Cc2c1c(=O)c1cc(Cl)ccc1n2[O-].[Na+] (stereo not given)	5	10	16	13.8	7.8	–	6.4	3	–	–	–	–	–	–	–
CN(C)CCC/N=C1\CC(c2c(Cl)cccc2Cl)Cc2c1c(=O)c1cc(Cl)ccc1n2O (stereo not given)	5	4.1	7.2	9.4	1.2	–	–	1	–	1	–	–	–	–	–
COc1cc(C2C/C(=N\CCCN(C)C)c3c(n(O)c4ccc(Cl)cc4c3=O)C2)cc(OC)c1OC (stereo not given)	–	–	4	1	–	4.3	–	–	–	–	–	–	–	–	–
CCN(CC)CCCC(C)/N=C1\CC(c2ccc(Cl)c(Cl)c2)Cc2c1c(=O)c1cc(Cl)ccc1n2O (stereo not given)	5	9.6	–	–	6.1	–	–	5	1	5	1	–	–	–	–
CN(C)c1ccc(C2CC(=O)c3c(n(O)c4ccc(Cl)cc4c3=O)C2)cc1 (stereo not given)	5	5.8	6.8	6.6	1.6	–	–	3	–	1	–	–	–	–	–
CN(C)CCC/N=C1\CC(c2ccc(Cl)cc2Cl)Cc2nc3c(Cl)ccc(Cl)c3c(O)c21 (stereo not given)	–	0	0	–	–	–	1.2	–	–	–	–	–	–	–	–
CN(C)CCC/N=C1\CC(c2cccc(Br)c2)Cc2c1c(=O)c1cc(Cl)ccc1n2O (stereo not given)	5	5.3	10.2	9.4	1.6	–	–	2	–	–	–	–	–	–	–
CC1C(=O)c2c(nc3ccc(Cl)cc3c2O)CC1c1ccc(Cl)c(Cl)c1 (stereo not given)	5	–	–	–	10.8	–	8.2	5	3	5	5	–	–	–	–
O=C1CC(c2ccccn2)Cc2nc3ccc(Cl)cc3c(O)c21 (stereo not given)	–	1.1	7.3	2.4	–	4.4	–	–	–	–	–	–	–	–	–
CN(C)CCC/N=C1\CC(c2ccc(N(C)C)cc2)Cc2c1c(=O)c1cc(Cl)ccc1n2O (stereo not given)	5	0.9	7.4	6.8	–	–	–	3	–	–	–	–	–	–	–
CC1/C(=N\CCCN(C)C)c2c(nc3ccc(Cl)cc3c2O)CC1c1ccc(Cl)c(Cl)c1 (trans isomer)	–	–	–	–	–	–	–	5	–	5	4	5.3	15	1	7.2
CSCCC/N=C1\CC(c2ccc(Cl)c(Cl)c2)Cc2c1c(=O)c1cc(Cl)ccc1n2O (stereo not given)	1	–	4.1	1.7	–	3.7	–	–	–	–	–	–	–	–	–
